From PubChem
TRPC6 inh: blocks the mouse TRPC6 cation channel | HEK293-TRPC6, membrane potential dye, ACh-evoked depolarization; stronger effect = lower value | B-score at 10 µM | hit rate 1.1% among 310,000 | AID 2553;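 active = B-score under library mean minus 3 SD, initial fluorescence not abnormally high, positive integrated signal ratio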;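 note: B-score derived from integrated fluorescence ratio over the kinetic read; more negative B-score means stronger inhibition of depolarization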
TRPC4 potent: TRPC4 (mouse) allosteric potentiation | Q9QUQ5 | HEK293 TRPC4beta/mu-opioid, DAMGO EC20, Fluo-4 Ca2+ flux; stronger effect = higher value | B-score at 10 µM | hit rate 0.42% among 310,000 | AID 2227;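 active = B-score of calcium response area above 5 SD of library B-scores, with initial fluorescence ratio within 5 SD of library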;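 note: B-score of integrated fluorescence ratio over time as area under calcium response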
TRPC6 activator: activates the mouse TRPC6 cation channel. Q61143. HEK293-TRPC6 membrane potential dye fluorescence; stronger effect = higher value. B-score at 10 µM. hit rate 0.13% among 310,000. AID 2550;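 active = B-score of the integrated fluorescence ratio above library mean plus 3 SD, and starting fluorescence ratio within library mean plus 5 SD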;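 note: higher score means more depolarization so channel activation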
TRPC4 act: opens the mouse TRPC4 cation channel. Q9QUQ5. HEK293 TRPC4beta/mu-opioid, Fluo4 calcium fluorescence; stronger effect = higher value. B-score at 10 µM. hit rate 0.49% among 310,000. AID 2237;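 active = B-score above 5 SD of library B-scores, and initial fluorescence ratio not above library mean plus 5 SD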;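 note: positive B-score marks a calcium rise read as TRPC4 activation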
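Assay system: HEK293 stable line with TRPC4beta plus mu-opioid receptor. Times: dye 45 min RT, read 110 s. Measured by: kinetic Fluo4 calcium fluorescence. Measure: B score of integrated ratio. Controls: assay buffer as low control, maximal DAMGO as high control.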
TRPC4 inh: inhibitors of mouse TRPC4 channel; Q9QUQ5; hit rate 0.39% among 300,000; B-score at 10 µM; HEK293 TRPC4beta/mu-opioid, DAMGO-evoked Fluo4 calcium flux; stronger effect = lower value;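 active = B-score over 3 SD under the library average, no early fluorescence shift, positive overall ratio signal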
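Assay system: TRPC4beta/mu-opioid receptor HEK293 cell line; compound dosing: single concentration per test compound; detection: Fluo4 Ca2+ flux fluorescence; evaluation: per-well B score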
TRPC4 spec 2: second selectivity test of TRPC6 inhibitors: effect on mouse TRPC4; inhibition, % at 10 µM; HEK293 TRPC4/MOR, membrane potential dye fluorescence; channel activated by saturating DAMGO dose; shares compounds with TRPC6 inh; AID 2776; hit rate 42% among 920;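 active = compounds whose fluorescence signal differed from control wells by over 3 SD, either direction, in both duplicate plates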
TRPC4 spec: mouse TRPC4 off-target activity of TRPC6 inhibitors; HEK293 TRPC4/mu-opioid, membrane potential fluorescence; activity change, negative = inhibition, % at 10 µM; shares compounds with TRPC6 inh; hit rate 61% among 920; AID 2777;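 active = rise or fall in signal beyond 3 SD of buffer-only wells in both replicate plates, either sign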;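 note: integrated kinetic ratio of fluorescence range over baseline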
HEK293 MPD ctr 2-1: second check of TRPC6 inhibitor effects in parental HEK293 cells; shares compounds with TRPC6 inh; parental HEK293 membrane potential dye fluorescence; maximal acetylcholine challenge after compound addition; signal change vs control, % at 10 µM; hit rate 31% among 920; AID 2779;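 active = membrane potential signal moving either way by over 3 SD of the maximum-effect control, in both duplicate plates, meaning non-specific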
HEK293 MPD ctr-1: parental HEK293 nonspecific activity of TRPC6 inhibitors; AID 2780; parental HEK293 membrane potential dye fluorescence; membrane potential signal change, % at 10 µM; shares compounds with TRPC6 inh; hit rate 60% among 920;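 active = membrane potential signal shifting up or down by more than 3 SD of buffer-only wells, on both duplicate plates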
HEK293 MPD ctr-2: parental HEK293 nonspecific activity of TRPC6 modulators | AID 488924 | membrane potential signal change, % at 10 µM | shares compounds with TRPC6 inh | membrane potential dye fluorescence | hit rate 51% among 2,400;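 active = membrane potential signal moves up or down beyond 5 SD from buffer-only wells, on both duplicate plates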
HEK293 MPD ctr 2-2: second check of TRPC6 modulator effects in parental HEK293 cells; inhibition, % at 10 µM; membrane potential dye fluorescence; after compound, maximal acetylcholine stimulation; shares compounds with TRPC6 inh; hit rate 14% among 2,400; AID 488926;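 active = membrane potential signal drops by more than 5 SD from the mean control signal, in both duplicate plates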;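 note: plate controls were acetylcholine ECmax control wells for no effect and buffer only wells for full effect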
TRPC4 ctr mod: tests whether TRPC6 modulators also affect mouse TRPC4. HEK293 TRPC4/mu-opioid, membrane potential fluorescence. hit rate 69% among 2,400. AID 488927. percent change from control (negative = decrease, positive = increase), % at 10 µM. shares compounds with TRPC6 inh;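 active = membrane potential signal moved up or down beyond 5 SD of buffer control wells, in both duplicate plates, actives on both sides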;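 note: plate controls were assay buffer wells for no effect and DAMGO maximal-effect wells for full effect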
TRPC4 ctr inh 2: mouse TRPC4 off-target activity of TRPC6 modulators, second screen; shares compounds with TRPC6 inh; HEK293 TRPC4/mu-opioid, membrane potential dye fluorescence; stimulated with maximal-effect DAMGO; inhibition, % at 10 µM; hit rate 55% among 2,400; AID 488928;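 active = drop in membrane potential signal beyond 5 SD of the control wells in both duplicate plates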;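 note: TRPC4 counter screen for TRPC6 hits run under conditions tuned for TRPC6 not TRPC4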
TRPC6 block conf: mouse TRPC6 inhibitor confirmation; shares compounds with TRPC6 inh; HEK293-TRPC6, membrane potential dye, ACh-evoked depolarization; inhibition, % at 10 µM; hit rate 43% among 3,300; AID 488960;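 active = fluorescence ratio falls more than 5 SD below the full-stimulation control mean, in both duplicate runs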;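 note: integrated fluorescence ratio of peak minus minimum over baseline after agonist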
TRPC6 act confirm: confirmation of mouse TRPC6 activators; shares compounds with TRPC6 inh; HEK293-TRPC6 membrane potential dye fluorescence, FDSS; activation, % at 10 µM; hit rate 11% among 2,800; AID 488961;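 active = ratio signal rise beyond 5 SD above unstimulated control wells' mean, seen in both duplicate runs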;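 note: plate controls were buffer EC0 wells for no effect and acetylcholine ECmax response for full effect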
* hit, by the source's call. Sampled rows, rich in hits. Any-hit rate of the full collection: about 2.3%.

How did O=C(NCC(c1ccco1)N1CCCC1)c1ccccc1F (stereo not given) do in these assays?
TRPC6 inh: inactive; TRPC4 potent: inactive; TRPC6 activator: inactive; TRPC4 act: inactive; TRPC4 inh: inactive

How did O=C(c1ccccc1)N1CCN(C2C3CC4CC(C3)CC2C4)CC1 (stereo not given) do in these assays?
TRPC6 inh: -9.6*; TRPC4 potent: inactive; TRPC6 activator: inactive; TRPC4 act: inactive; TRPC4 inh: inactive; TRPC4 spec 2: inactive; TRPC4 spec: 2.6%*; HEK293 MPD ctr 2-1: inactive; HEK293 MPD ctr-1: 6.7%*; TRPC6 block conf: inactive

Results for COc1ccc(C)cc1Nc1nc(N)c2cc(OC)c(OC)cc2n1 ?
TRPC6 inh: inactive; TRPC4 potent: inactive; TRPC6 activator: inactive; TRPC4 act: inactive; TRPC4 inh: inactive

What do the screens show for `CN1CCN(C(=O)c2ccccc2NC(=O)c2cccc(Cl)c2)CC1`?
TRPC6 inh: inactive; TRPC4 potent: inactive; TRPC6 activator: inactive; TRPC4 act: inactive; TRPC4 inh: inactive

What do the screens show for `CCN(CC)CCCC(C)NC(=O)c1c(NC(=O)c2ccccc2)sc2c1CCCC2` (stereo not given)?
TRPC6 inh: -6.1*; TRPC4 potent: inactive; TRPC6 activator: inactive; TRPC4 act: inactive; TRPC4 inh: inactive; HEK293 MPD ctr-2: inactive; HEK293 MPD ctr 2-2: inactive; TRPC4 ctr mod: -20%*; TRPC4 ctr inh 2: 81%*; TRPC6 block conf: 60%*; TRPC6 act confirm: inactive

How did Cc1ccc(N2CC(C(=O)Nc3nnc(SCC(=O)N4CCOCC4)s3)CC2=O)cc1 (stereo not given) do in these assays?
TRPC6 inh: inactive; TRPC4 potent: inactive; TRPC6 activator: inactive; TRPC4 act: inactive; TRPC4 inh: inactive

What do the screens show for `COc1ccc(Sc2nc(-c3ccccn3)ncc2OC)cc1`?
TRPC6 inh: -6.1*; TRPC4 potent: inactive; TRPC6 activator: inactive; TRPC4 act: inactive; TRPC4 inh: inactive; HEK293 MPD ctr-2: -99%*; HEK293 MPD ctr 2-2: inactive; TRPC4 ctr mod: -15%*; TRPC4 ctr inh 2: inactive; TRPC6 block conf: inactive; TRPC6 act confirm: inactive

What do the screens show for `Cc1ccccc1C(=O)N/N=C/c1ccc([N+](=O)[O-])s1`?
TRPC6 inh: -6.1*; TRPC4 potent: inactive; TRPC6 activator: 12*; TRPC4 act: inactive; TRPC4 inh: inactive; HEK293 MPD ctr-2: inactive; HEK293 MPD ctr 2-2: inactive; TRPC4 ctr mod: 13%*; TRPC4 ctr inh 2: inactive; TRPC6 block conf: inactive; TRPC6 act confirm: inactive

Results for CC(Nc1cc(N2CCNCC2)ccc1[N+](=O)[O-])c1ccccc1 (stereo not given) ?
TRPC6 inh: -7.1*; TRPC4 potent: inactive; TRPC6 activator: inactive; TRPC4 act: 75*; TRPC4 inh: inactive; TRPC4 spec 2: 72%*; TRPC4 spec: inactive; HEK293 MPD ctr 2-1: inactive; HEK293 MPD ctr-1: -182%*; TRPC6 block conf: inactive; TRPC6 act confirm: inactive

How did Cc1onc(-c2c(Cl)cccc2Cl)c1NC(=O)N1CCSCC1 do in these assays?
TRPC6 inh: inactive; TRPC4 potent: inactive; TRPC6 activator: 12*; TRPC4 act: inactive; TRPC4 inh: inactive; HEK293 MPD ctr-2: inactive; HEK293 MPD ctr 2-2: inactive; TRPC4 ctr mod: inactive; TRPC4 ctr inh 2: inactive; TRPC6 block conf: inactive; TRPC6 act confirm: inactive

Results for N#Cc1c(NC(=O)c2cccc(S(=O)(=O)Nc3ccc(C(=O)O)cc3)c2)sc2c1CCCC2 ?
TRPC6 inh: inactive; TRPC4 potent: inactive; TRPC6 activator: inactive; TRPC4 act: inactive; TRPC4 inh: inactive

Results for O=C1CSC(=Nc2ccc(Cl)cc2)N1Cc1ccco1 ?
TRPC6 inh: inactive; TRPC4 potent: inactive; TRPC6 activator: inactive; TRPC4 act: inactive; TRPC4 inh: inactive

Results for CCN(CC)CCNc1ccc(CO)c2sc3ccccc3c(=O)c12 ?
TRPC6 inh: -5.2*; TRPC4 potent: inactive; TRPC6 activator: inactive; TRPC4 act: inactive; TRPC4 inh: inactive; HEK293 MPD ctr-2: -96%*; HEK293 MPD ctr 2-2: inactive; TRPC4 ctr mod: -37%*; TRPC4 ctr inh 2: 67%*; TRPC6 block conf: inactive; TRPC6 act confirm: inactive

How did O=C(C[N+]1(CC#Cc2ccccc2)CCCCC1)c1ccccc1 do in these assays?
TRPC6 inh: inactive; TRPC4 potent: inactive; TRPC6 activator: inactive; TRPC4 act: inactive; TRPC4 inh: inactive

Results for Cc1ccc[n+](Cc2ccc([N+](=O)[O-])cc2)c1 ?
TRPC6 inh: inactive; TRPC4 potent: inactive; TRPC6 activator: inactive; TRPC4 act: inactive; TRPC4 inh: inactive
